Reference: ChEMBL document CHEMBL4376807, “Hydroxamic Acid Derivatives of β-Carboline/Hydroxycinnamic Acid Hybrids Inducing Apoptosis and Autophagy through the PI3K/Akt/mTOR Pathways” (J Nat Prod, 2019)
Activity calls are given as the source filed them. The calls are words filed in the database; no cut-off is given here.

Legend:
[1] = molecular target: Histone deacetylase (Homo sapiens) (UniProt Q13547+O15379+Q9UBN7+Q92769+Q9UQL6+Q8WUI4+Q9BY41+Q96DB2+P56524+Q9UKV0+Q969S8); assay: Inhibition of HDAC in human Bel7402 cells assessed as increase in acetylated alpha-tubulin expression incubated for 72 hrs by Western blot analysis; format: cell-based
Procedure, shortened: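 Bel7402 cells exposed to vehicle or compound (1.0 and 3.0 μM) for 72 h, with SAHA 5.0 μM as reference. Lysates (0.05 mg/lane) run on 12% SDS-PAGE and transferred to nitrocellulose. Probed with anti-acetyl-H3 and anti-acetyl-α-tubulin, HRP secondary, chemiluminescence. Quantified from three separate assays, mean ± SD.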

Bel-7402 [2] = assay: Induction of apoptosis in human Bel7402 cells assessed as increase in cleaved PARP level at 5 uM after 72 hrs by Western blot analysis; format: functional, cell-based
Procedure, shortened: (§1)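 Subconfluent Bel7402 cells (1.5 × 10^5/mL) exposed to vehicle or compound for 72 h, then lysed. Lysates (0.05 mg/lane) run on 12% SDS-PAGE, transferred to nitrocellulose, blocked in 5% nonfat milk. Probed for Bax, Bcl-2, cleaved caspase-3 and cleaved PARP, with HRP secondary and chemiluminescence. Levels normalized to β-actin; three separate assays, mean ± SD.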

Bel-7402 [3] = assay: Induction of autophagy in human Bel7402 cells assessed as downregulation of LC3-I level at 1 to 5 uM after 24 to 72 hrs by Western blot analysis; format: functional, cell-based
Procedure, shortened: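 Bel7402 cells (1.5 × 10^5/mL) exposed to compound at indicated doses, or vehicle, for 24 or 72 h. Lysates (0.05 mg/lane) separated on 12% SDS-PAGE, blotted to nitrocellulose, blocked in 5% milk. Probed with anti-LC3, anti-p62 and anti-beclin-1, HRP secondary, chemiluminescent detection. Levels quantified relative to β-actin; three separate assays, mean ± SD.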

Histone deacetylase 1 = Histone deacetylase 1 (Homo sapiens, UniProt Q13547); assay: Inhibition of HDAC1 (unknown origin) using Boc-Lys (Ac)-AMC as substrate incubated for 60 mins by fluorimetric assay
Histone deacetylase 1, sequence (Q13547 whole entry): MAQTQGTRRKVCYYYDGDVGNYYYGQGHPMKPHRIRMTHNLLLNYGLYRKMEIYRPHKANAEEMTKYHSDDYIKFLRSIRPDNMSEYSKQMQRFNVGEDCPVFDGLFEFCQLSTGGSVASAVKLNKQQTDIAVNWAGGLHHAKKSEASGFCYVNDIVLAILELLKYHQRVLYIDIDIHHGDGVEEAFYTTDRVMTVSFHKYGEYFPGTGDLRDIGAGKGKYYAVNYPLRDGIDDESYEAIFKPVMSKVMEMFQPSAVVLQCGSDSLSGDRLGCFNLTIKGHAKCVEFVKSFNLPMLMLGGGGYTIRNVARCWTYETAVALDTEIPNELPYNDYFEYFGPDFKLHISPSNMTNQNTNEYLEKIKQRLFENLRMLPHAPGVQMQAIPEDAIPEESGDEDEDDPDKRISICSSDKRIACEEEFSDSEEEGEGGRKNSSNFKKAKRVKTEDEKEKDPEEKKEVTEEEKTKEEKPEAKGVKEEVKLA

Bel-7402 [4] = assay: Induction of apoptosis in human Bel7402 cells assessed as increase in Bax expression after 72 hrs by Western blot analysis; format: functional, cell-based; procedure, shortened: as §1
Bel7402/5-FU = assay: Antiproliferative activity against human Bel7402/5-FU cells at 0.2 to 5 uM after 72 hrs by MTT assay; format: functional, cell-based
Procedure, shortened: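 Cells grown in DMEM with 10% heat-inactivated FBS, penicillin/streptomycin, 37 °C, 5% CO2. Seeded at 10^4 cells/mL overnight, then exposed to a range of compound concentrations for 72 h; 0.1% DMSO negative control. MTT (5 mg/mL stock) added, absorbance read at 570 nm; percent inhibition from three independent experiments, mean ± SD.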

Bel-7402 [5] = assay: Antiproliferative activity against human Bel7402 cells after 72 hrs by MTT assay; format: functional, cell-based; settings: Bel-7402, 72 h
Bel-7402 [6] = assay: Induction of apoptosis in human Bel7402 cells assessed as increase in cleaved PARP level at 1 uM after 72 hrs by Western blot analysis; format: functional, cell-based; procedure, shortened: as §1
[7] = Inhibition of PI3K/AKT/mTOR signaling in human Bel7402 cells assessed as reduction in mTOR phosphorylation after 24 to 72 hrs by Western blot analysis; format: cell-based
Procedure, shortened: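 Bel7402 cells (1.5 × 10^5/mL) exposed to compound at 1.0 and 2.5 μM for 24 or 72 h. Lysates (0.05 mg/lane) separated on 12% SDS-PAGE and blotted to nitrocellulose. Probed for total Akt, phospho-Akt (Ser473), total mTOR and phospho-mTOR, HRP secondary, chemiluminescent detection. Quantified from three separate assays, mean ± SD.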

Bel-7402 [8] = assay: Induction of apoptosis in human Bel7402 cells assessed as annexin-V positive cells at 1 uM after 72 hrs by Annexin-V/PI staining based flow cytometry relative to control; format: functional
Procedure, shortened: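 Bel7402 cells (10 000) cultured overnight, then exposed to compound at 1.0 or 5.0 μM, or vehicle, for 72 h. Harvested, stained with annexin-V APC and 7-AAD for 15 min. Apoptotic percentage measured by flow cytometry (APC ex 633/em 660 nm; 7-AAD ex 488/em 647 nm). Three separate assays, mean ± SD.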

SMMC-7721 = assay: Antiproliferative activity against human SMMC7721 cells after 72 hrs by MTT assay; format: functional, cell-based; settings: SMMC-7721, 72 h
Homo sapiens = organism: Homo sapiens; assay: Selectivity ratio of IC50 for human HDAC3 to IC50 for human HDAC6
Procedure, shortened: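 Recombinant human HDAC1, 3, 6 and 8 (fluorimetric kit) incubated with compound over a range of concentrations and Boc-Lys(Ac)-AMC substrate at 37 °C for 60 min. Reaction quenched with lysine developer; after 30 min, fluorescence read at ex 355/em 460 nm. Inhibition taken relative to control and IC50 fitted; ratios built from these IC50s.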

Histone deacetylase 3 = Histone deacetylase 3 (Homo sapiens, UniProt O15379); assay: Inhibition of human HDAC3 using Boc-Lys (Ac)-AMC as substrate incubated for 60 mins by fluorimetric assay
Histone deacetylase 3, sequence (O15379 whole entry): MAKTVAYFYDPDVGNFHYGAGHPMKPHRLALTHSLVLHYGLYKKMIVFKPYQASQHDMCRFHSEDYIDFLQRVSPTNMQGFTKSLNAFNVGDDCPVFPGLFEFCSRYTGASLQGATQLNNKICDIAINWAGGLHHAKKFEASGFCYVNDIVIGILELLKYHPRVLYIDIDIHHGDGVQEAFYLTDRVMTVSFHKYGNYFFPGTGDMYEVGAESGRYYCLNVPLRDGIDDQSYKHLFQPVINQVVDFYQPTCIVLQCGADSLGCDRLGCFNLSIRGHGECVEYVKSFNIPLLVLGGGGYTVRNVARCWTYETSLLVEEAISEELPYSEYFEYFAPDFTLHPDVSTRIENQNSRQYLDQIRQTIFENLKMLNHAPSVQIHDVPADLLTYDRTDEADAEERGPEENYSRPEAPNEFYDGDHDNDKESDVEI

COc1ccc(-c2nc(NCCCOc3ccc(/C=C/C(=O)NO)cc3OC)cc3c2[nH]c2ccccc23)cc1
inhibition [1]: Dose-dependent effect | Activity (Bel-7402 [2]): Active | Activity (Bel-7402 [3]): Active | IC50 (Histone deacetylase 1): 27 nM | Activity (Bel-7402 [4]): Dose-dependent effect | Activity (Bel7402/5-FU): Active | IC50 (Bel-7402 [5]): 1000 nM | Activity (Bel-7402 [6]): Active | inhibition [7]: Dose-dependent effect | Activity (Bel-7402 [8]): 49.6% | IC50 (SMMC-7721): 2900 nM | Ratio IC50 (Homo sapiens): 7 to 11 | IC50 (Histone deacetylase 3): 148 nM
